Assay results pooled from the literature.
Compare with care: the assays were run in different laboratories.
Cell line: PC-9
Observed: cell growth or viability
Time: 72 h

Compound | assay | conditions | measurement | value
O=C(Nc1ccc(Cl)cc1)Nc1nc2cc(-c3ccc4ncn(CCN5CCOCC5)c(=O)c4c3)ccc2s1 | MTT | – | IC50 | > 20 µM
O=C(Nc1cccc(-c2cn(Cc3ccc(Cl)cc3)nn2)c1)Nc1ccccc1Br | CCK-8 | 50 µM | viability | 107%
COc1ccc(NC(=O)NCc2cn(Cc3ccc(C)cc3)nn2)cc1 | CCK-8 | 20 µM | viability | 105%
O=C(NCc1cn(Cc2ccc(Cl)cc2)nn1)Nc1ccc(Cl)cc1 | CCK-8 | 20 µM | viability | 83.2%
COc1ccc(N(Cc2csc(-c3ccc(Br)cc3)n2)C(=O)CCCCCC(=O)NO)cc1 | MTT | – | IC50 | 1.86 µM
COc1ccc(NC(=O)NCc2cn(Cc3ccc(Cl)cc3)nn2)cc1 | CCK-8 | 20 µM | viability | 96.2%
O=C(Nc1ccc(F)cc1)Nc1nc2cc(-c3ccc4ncn(CC(=O)N5CCOCC5)c(=O)c4c3)ccc2s1 | MTT | – | IC50 | > 20 µM
COc1ccc(N(Cc2csc(-c3ccccc3)n2)C(=O)CCCCCC(=O)NO)cc1 | MTT | – | IC50 | 0.53 µM
O=C(Nc1cccc(-c2cn(Cc3ccc(Br)cc3)nn2)c1)Nc1ccccc1Br | CCK-8 | 20 µM | viability | 128%
COc1ccc(NC(=O)NCc2cn(Cc3ccccc3C)nn2)cc1 | CCK-8 | 20 µM | viability | 94.4%
COc1cccc(NC(=O)Nc2nc3cc(-c4ccc5ncn(CCN(C)C)c(=O)c5c4)ccc3s2)c1 | MTT | – | IC50 | 5.24 µM
O=C(Nc1ccc(Cl)cc1)Nc1ccc(-c2cn(Cc3ccc(Br)cc3)nn2)cc1 | CCK-8 | 20 µM | viability | 71.5%
COc1ccc(C(=O)Nc2nc3cc(-c4ccc5ncn(Cc6ccccc6)c(=O)c5c4)ccc3s2)cc1 | MTT | – | IC50 | > 20 µM
COc1ccc(NC(=O)Nc2ccc(-c3cn(Cc4ccc(Br)cc4)nn3)cc2)cc1 | CCK-8 | 50 µM | viability | 96.4%
CCCn1cnc2ccc(-c3ccc4sc(NC(=O)Nc5ccc(F)cc5)nc4c3)cc2c1=O | MTT | – | IC50 | 1.51 µM
COc1ccc(NC(=O)Nc2ccc(-c3cn(Cc4ccc(C)cc4)nn3)cc2)cc1 | CCK-8 | 20 µM | viability | 87.1%
O=C(NCc1cn(Cc2ccc(Cl)cc2)nn1)Nc1ccccc1Br | CCK-8 | 20 µM | viability | 94.5%
Cc1ccccc1Cn1cc(-c2cccc(NC(=O)Nc3ccc(F)cc3)c2)nn1 | CCK-8 | 20 µM | viability | 88.9%
CCCCn1cnc2ccc(-c3ccc4sc(NC(=O)Nc5ccc(F)cc5)nc4c3)cc2c1=O | MTT | – | IC50 | 6.17 µM
O=C(Nc1ccc(Cl)cc1)Nc1ccc(-c2cn(Cc3ccc(Cl)cc3)nn2)cc1 | CCK-8 | 50 µM | viability | 81.3%
